This is an account of results in ChEMBL document CHEMBL3856186, “Partial Activation and Inhibition of TRPV1 Channels by Evodiamine and Rutaecarpine, Two Major Components of the Fruits of Evodia rutaecarpa” (J Nat Prod, 2016).

Assay type in all cases: cell-based
Assay [1] concerns the target Transient receptor potential cation channel subfamily V member 1 (Rattus norvegicus) (UniProt O35433). Nature of the assay: Agonist activity at rat TRPV1 channel expressed in HEK293 cells assessed as induction of maximum channel current at 50 uM at -60 mV holding potential by whole-cell patch-clamp method. The gist of the method: (§1)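 Rat TRPV1 cDNA and an EGFP reporter were cotransfected into HEK293 cells, with recording 1 day later. Whole-cell voltage clamp was run at room temperature (~25 °C) in standard bath (2 mM CaCl2, pH 7.4) with a KCl/MgATP/EGTA pipette solution. Steps from −100 to +100 mV (100 ms) gave I–V curves. Agonist was applied until desensitization, and peak current was scored. EC50 came from a sigmoidal fit.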

For assay [2] the target is unchanged. Nature of the assay: Agonist activity at rat TRPV1 channel expressed in HEK293 cells assessed as induction of inward current at 50 uM and -60 mV holding potential by whole-cell patch-clamp method. Put shortly:
as §1
In general terms: In patch-clamp work, channel activity is measured electrically.

Assay [3] has as its target Transient receptor potential cation channel subfamily V member 1 (Rattus norvegicus, UniProt O35433). As to the kind of experiment: Agonist activity at rat TRPV1 channel expressed in HEK293 cells assessed as induction of channel current at -60 mV holding potential by whole-cell patch-clamp method. Put shortly: as §1
Assay [4] deals with Transient receptor potential cation channel subfamily V member 1 (Rattus norvegicus) (UniProt O35433). Nature of the assay: Agonist activity at rat TRPV1 channel expressed in HEK293 cells assessed as outward rectifying current at 50 uM and -60 mV holding potential by whole-cell patch-clamp method. The gist of the method:
as §1

For assay [5] the target is unchanged. As to the kind of experiment: Partial antagonist activity at rat TRPV1 expressed in HEK293 cells assessed as inhibition of proton-induced channel current at 1 or 50 uM and -60 mV holding potential pretreated for 60 secs prior to proton-challenge by whole-cell patch clamp method (reference value: 185.1 +/- 38.6 pA/pF). Put shortly: (§2)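 Proton-activated currents were recorded in rat TRPV1-expressing HEK293 cells held at −60 mV in whole-cell mode, with bath buffered to pH 6 with 10 mM MES, at ~25 °C. Peak current amplitude was the read-out.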

Assay [6] shares this target. Nature of the assay: Agonist activity at rat TRPV1 channel expressed in HEK293 cells assessed as reversal potential at 50 uM and -60 mV holding potential by whole-cell patch-clamp method. Put shortly:
as §1

Assay [7] shares this target. Nature of the assay: Partial antagonist activity at rat TRPV1 expressed in HEK293 cells assessed as inhibition of proton-induced channel current at 2 uM at -60 mV holding potential co-treated with proton by whole-cell patch clamp method. The gist of the method: as §2

Active and inactive are the calls of the source. The rule behind the calls is not given here.

Sequence of Transient receptor potential cation channel subfamily V member 1 (Rattus norvegicus) (O35433 whole entry): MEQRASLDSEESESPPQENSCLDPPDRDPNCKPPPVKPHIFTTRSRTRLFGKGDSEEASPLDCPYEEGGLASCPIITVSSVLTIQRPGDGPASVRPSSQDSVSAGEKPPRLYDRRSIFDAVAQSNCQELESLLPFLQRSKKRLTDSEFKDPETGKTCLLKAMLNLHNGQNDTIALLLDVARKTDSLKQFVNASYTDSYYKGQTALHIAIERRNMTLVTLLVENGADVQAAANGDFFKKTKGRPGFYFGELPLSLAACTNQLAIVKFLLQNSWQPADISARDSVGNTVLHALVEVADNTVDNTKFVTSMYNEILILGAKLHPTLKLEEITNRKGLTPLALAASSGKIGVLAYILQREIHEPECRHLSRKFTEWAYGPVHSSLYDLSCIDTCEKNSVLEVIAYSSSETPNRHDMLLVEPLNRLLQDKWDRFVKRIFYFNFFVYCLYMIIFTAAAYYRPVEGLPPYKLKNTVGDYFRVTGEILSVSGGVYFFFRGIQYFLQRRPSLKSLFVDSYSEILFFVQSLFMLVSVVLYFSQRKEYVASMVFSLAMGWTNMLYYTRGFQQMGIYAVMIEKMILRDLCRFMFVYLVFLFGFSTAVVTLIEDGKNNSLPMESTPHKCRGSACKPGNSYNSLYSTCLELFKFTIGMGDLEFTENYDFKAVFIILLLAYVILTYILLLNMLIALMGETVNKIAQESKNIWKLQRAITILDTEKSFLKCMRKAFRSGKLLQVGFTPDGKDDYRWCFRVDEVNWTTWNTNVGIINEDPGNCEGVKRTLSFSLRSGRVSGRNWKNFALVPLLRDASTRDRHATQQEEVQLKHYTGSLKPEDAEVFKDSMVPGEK
Sequence of Transient receptor potential cation channel subfamily V member 1 (O35433 whole entry): as above

On to `O=c1c2ccccc2nc2n1CCc1c-2[nH]c2ccccc12` [RUTAECARPINE], for which the Activity is -55 pA/pF in assay [1], -157 pA/pF in assay [5], 0 mV in assay [6] and -200 pA/pF in assay [7]. For the same molecule, the outcome in assay [2] and in assay [4] was Active. Besides, the EC50 in assay [3] stood at 2.06 µM.

One may read the EC50 as the concentration giving half of the maximal effect.
